GPR7 antag = GPR7 receptor antagonists, primary screen, cell-based, fluorescence, single concentration; Neuropeptides B/W receptor type 1 (Homo sapiens), P48145; GPR7-expressing cells, fluorescence antagonist assay; inhibition, % at 4.4 µM; 290,000 tested, 1.1% active; in the data active = inhibition above about 16%, passing the limit was not always enough;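 also: cells stimulated with the agonist NPW; 0% = agonist with vehicle and 100% = vehicle without agonist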
OX1R antag-1 = antagonists of human orexin 1 receptor (OX1R). Orexin/Hypocretin receptor type 1 (Homo sapiens), O43613. OX1R-expressing cells, FRET antagonist read-out. inhibition, % at 6.6 µM. 330,000 tested, 1.8% active; in the data active = inhibition mostly above about 38%, no sharp cut-off; inactive = mostly below about 40%;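 also: 0% = agonist challenge alone and 100% = reference antagonist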
Target sequence (O43613 whole entry, looked up): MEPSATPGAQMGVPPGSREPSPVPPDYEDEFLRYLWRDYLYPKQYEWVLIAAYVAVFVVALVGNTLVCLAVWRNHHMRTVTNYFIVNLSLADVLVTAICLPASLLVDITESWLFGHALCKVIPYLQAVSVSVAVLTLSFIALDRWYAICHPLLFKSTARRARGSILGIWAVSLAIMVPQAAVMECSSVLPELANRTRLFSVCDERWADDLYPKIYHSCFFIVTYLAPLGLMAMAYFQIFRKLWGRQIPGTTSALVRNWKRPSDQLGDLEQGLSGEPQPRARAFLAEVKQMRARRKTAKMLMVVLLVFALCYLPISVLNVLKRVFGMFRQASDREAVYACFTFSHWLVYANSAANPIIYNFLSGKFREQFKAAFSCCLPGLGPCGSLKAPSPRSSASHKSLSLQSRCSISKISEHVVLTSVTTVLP
CHO parental Ca = ATP-evoked calcium signal inhibitors, parental CHO, primary screen, counter-screen for OX1R antagonist project, cell-based, fluorescence, Fluo-8 calcium dye. parental CHO-K1, ATP-induced calcium, Fluo-8 fluorescence. inhibition, % at 5.6 µM. 330,000 tested, 0.63% active;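 active = inhibition above that plate's mean sample inhibition plus 3 SD, cut at about 26% in these data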;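 also: 0% = ATP-challenged DMSO wells and 100% = DMSO wells without ATP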
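Assay system: parental CHO cells; Read-out basis: percent inhibition of ATP-evoked calcium rise, normalized to controls; Benchmarks: ATP and no-ATP DMSO wells; Compound dosing: single nominal dose of 5.6 µM per compound; Signal: Fluo-8 calcium dye fluorescence; Also added: ATP as calcium-mobilizing challenge; Repeats: singlicate.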
OX1R antag-2 = OX1R (HCRTR1) antagonists, primary screen, fluorescence, CHO/OX1R cells, Fluo-8 calcium, orexin A. AID 434989, 2010. 330,000 tested, 0.43% active. inhibition, % at 5 µM. Orexin/Hypocretin receptor type 1 (Homo sapiens), O43613. Fluo-8 calcium fluorescence;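 active = inhibition above its plate's threshold, mean inhibition of all tested compounds on the plate plus 3 SD, cut at about 37% in these data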;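 also: 0% = orexin A challenge wells and 100% = SB-334867-A antagonist wells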
TAAR1 ag = human TAAR1 agonists, primary screen, Fluo-8 calcium fluorescence, CHO RD-HGA16 cells; Trace amine-associated receptor 1 (Homo sapiens), Q96RJ0; vehicle wells 0%, saturating PEA agonist 100%; activation, % at 3 µM; 360,000 tested, 0.99% active; AID 624467, 2012;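 active = activation above the mean activation of all test compounds in the run plus 3 SD, cut at about 38% in these data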
Target sequence (Q96RJ0 whole entry, looked up): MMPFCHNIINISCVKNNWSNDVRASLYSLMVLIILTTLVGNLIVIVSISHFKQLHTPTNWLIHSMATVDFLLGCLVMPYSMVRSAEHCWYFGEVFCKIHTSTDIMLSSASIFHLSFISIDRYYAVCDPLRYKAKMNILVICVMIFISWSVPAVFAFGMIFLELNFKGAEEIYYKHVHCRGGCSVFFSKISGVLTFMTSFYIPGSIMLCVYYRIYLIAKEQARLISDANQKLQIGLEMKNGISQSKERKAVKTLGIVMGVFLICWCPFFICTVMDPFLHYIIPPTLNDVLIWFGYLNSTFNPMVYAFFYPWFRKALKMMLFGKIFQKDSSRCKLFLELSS
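Assay system – CHO-derived RD-HGA16 cells with stable Gα16 and human TAAR1 · Compound dosing – one-point dosing at 3 µM (nominal) · Incubation – 17-24 h seeding, 75 min 37 °C dye, 30 min RT · Measured by – kinetic Fluo-8 calcium fluorescence · Control set – DMSO vehicle as 0%, PEA at EC100 as 100% · Repeats – single well for each compound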
TAAR1 antag = human TAAR1 antagonists, primary screen, Fluo-8 calcium fluorescence, CHO RD-HGA16 cells. Trace amine-associated receptor 1 (Homo sapiens), Q96RJ0. antagonist. inhibition, % at 3 µM. 360,000 tested, 1.5% active. AID 624466, 2012;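 active = inhibition above a per-plate cutoff, the mean inhibition of test compounds on that plate plus 3 SD, cut at about 49% in these data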;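 also: 0% = DMSO plus EC80 beta-PEA response and 100% = DMSO alone without agonist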
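System: CHO RD-HGA16 cells bearing hTAAR1. Reagent: EC80 β-phenethylamine stimulus. Schedule: seeding 17-24 h prior, 75-min 37 °C, 30-min RT dye loading. Signal: Fluo-8 intracellular calcium dye fluorescence, real-time kinetic reads. Read-out: % inhibition from peak post-agonist over basal fluorescence ratio. Benchmarks: vehicle wells and EC80 agonist wells. Replicates: n of 1.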
GPR7 antag cf = GPR7 receptor antagonists, confirmation, cell-based, fluorescence, single concentration | shares compounds with GPR7 antag | GPR7-expressing cells, calcium fluorescence antagonist mode | inhibition, % at 4.4 µM | 2,400 tested, 52% active | AID 1952, 2009; in the data active = inhibition above about 24%;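 also: stimulated with the GPR7 agonist NPW; 0% = agonist plus vehicle and 100% = vehicle alone without agonist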
MCHR1 antagonist = MCHR1 antagonists in cells, counter-screen for GPR7 antagonist project, cell-based, fluorescence, human | shares compounds with GPR7 antag | MCHR1-expressing cells, fluorescence antagonist assay | inhibition, % at 4.4 µM | 2,400 tested, 62% active | AID 2148, 2009; in the data active = inhibition above about 22%;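 also: 0% = vehicle with agonist and 100% = vehicle without agonist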
Starred values were filed as active, the others as inactive; . = no result given. This is a sample that favours compounds with a hit; in the whole collection about 4.6% have one here.

SMILES	GPR7 antag	OX1R antag-1	CHO parental Ca	OX1R antag-2	TAAR1 ag	TAAR1 antag	GPR7 antag cf	MCHR1 antagonist
Cc1ccc(Cl)cc1N1CCN(C(=O)C2CCC(=O)N(C3CCCCCC3)C2)CC1 (centres undefined)	25.9*	12.7	-8.8	-13.8	2.9	-19.1	36.6*	55.3*
CCCOc1cccc(C(=O)NCCNC(=O)c2ccco2)c1	1.0	5.0	-8.8	-15.5	0.4	-8.2	.	.
OCCN1CCN(CC(O)COc2ccc(C34CC5CC(CC(C5)C3)C4)cc2)CC1 (centres undefined)	40.2*	10.3	9.2	-6.6	19.8	-6.1	34.6*	51.0*
CC(C)(C)OC(=O)N1CCC(c2c(C(=O)NCC3CCN(C4CCCC4)C3)cnn2-c2ccccc2Cl)CC1 (centres undefined)	44.4*	-4.5	-12.8	-33.9	16.0	6.6	49.1*	22.6*
CCC1(c2ccc(F)cc2)NC(=O)NC1=O (centres undefined)	3.0	-3.0	9.3	-1.1	5.5	-13.0	.	.
Cc1cc(C)n2nc(-c3ccccc3)cc2n1	2.3	25.9	-2.0	-10.7	1.4	0.4	.	.
CC(=O)NC(Cc1cccc(F)c1)C(=O)NC1CCN(c2ncccc2[N+](=O)[O-])CC1 (centres undefined)	-2.9	12.1	-21.4	-38.7	4.5	-10.3	.	.
C[N+](=O)C1C(=O)Nc2ccccc21 (centres undefined)	.	.	.	.	8.2	-19.2	.	.
CN(C(=O)COC(=O)c1cc([N+](=O)[O-])ccc1N1CCOCC1)C1CCCCC1	.	.	.	.	2.3	3.5	.	.
COc1ccc(CN(C)C(=O)C23CC4CC(CC(Cl)(C4)C2)C3)c(OC)c1OC	24.8*	14.3	-2.9	-8.3	-2.3	1.3	-0.5	23.3*
O=C(CN1C(=O)C2C3CC(C(Br)C3Br)C2C1=O)N1CCN(Cc2ccccc2)CC1 (centres undefined)	29.4*	10.0	-4.2	-11.1	3.1	-11.9	40.8*	13.7
C[C@@H]1ON(C)[C@H]2C[C@H]3c4[nH]c5c(-c6ccccc6F)cccc5c4CCN3C(=O)[C@@H]12	.	.	.	.	3.6	20.2	.	.
Cc1ccc(N(CC(O)Cn2c3ccccc3c3ccccc32)S(C)(=O)=O)cc1 (centres undefined)	24.3*	30.8	-0.5	20.9	11.4	44.4	29.6*	44.5*
CCCCNC(=O)C[C@H]1C[C@@]2(C(=O)OC)C(=C[C@H](C(C)C)O[C@@H]2C2CC2)N(Cc2ccccc2)C1=O	.	.	.	.	-2.7	-26.2	.	.
Cc1c(Cl)cnc(NC(=O)CSc2nncs2)c1Cl	-3.9	11.9	-13.4	-18.0	1.0	-5.7	.	.
C/C(=C1/SC(N2CCCC2)=NC1=O)c1ccc(Br)cc1	-10.0	14.1	-17.8	-4.2	8.3	-49.9	.	.
COc1cccc(N)c1	.	.	.	.	2.1	4.7	.	.
CCc1ccccc1NC(=O)c1cc(-c2cccc(O)c2)on1	-15.8	13.8	-9.1	-5.2	6.8	8.0	.	.
c1ccc2c(CSCCc3ccncc3)cccc2c1	-7.6	27.6	-20.4	-30.3	19.1	24.0	.	.
Cn1c(Cc2ccccc2)nnc1SCC(=O)NC1CCCC1	39.3*	16.0	-2.6	-12.8	3.8	1.1	-10.2	-4.5
COC(=O)C1=C(C)N=C2SC(C#N)=C(N)N2C1c1cc(OC)c(OC)c(OC)c1 (centres undefined)	27.9*	15.8	-12.0	-25.7	9.2	-3.4	-4.0	-5.4
Cc1ccc(S(=O)(=O)N2C(c3cccc(Cl)c3)CC=C(C(=O)O)C2c2cccc(Cl)c2)cc1 (centres undefined)	.	.	.	.	1.5	2.0	.	.
COc1ccccc1CC(=O)N1CCN(c2ccc([N+](=O)[O-])cc2)CC1	24.9*	11.8	0.4	-6.4	3.8	22.5	6.6	35.9*
O=C(CCN1C(=O)/C(=C\c2ccccc2)SC1=S)N1CCCCC1	21.7*	12.2	-14.0	-4.8	-0.6	-11.4	7.6	-0.5
CCOc1ccccc1N=c1oc2cc(O)ccc2cc1C(=O)NCC1CCCO1 (centres undefined)	28.7*	4.5	-11.7	-2.8	7.1	29.3	18.9	20.2
SMILES	GPR7 antag	OX1R antag-1	CHO parental Ca	OX1R antag-2	TAAR1 ag	TAAR1 antag	GPR7 antag cf	MCHR1 antagonist
COc1ccc(-c2ccc(=O)n(Cc3ccc([N+](=O)[O-])cc3)n2)cc1	36.2*	20.6	17.3	24.2	4.0	-7.7	52.0*	82.8*
CCOC(=O)CN1C(=O)[C@]2(OCCC=C[C@H]2C)c2cc(OC)ccc21	.	.	.	.	2.3	-20.1	.	.
COc1ccc(CN(C)C(=O)[C@@H](Cc2ccccc2)NC(=O)[C@H]2O[C@@H](n3ccc(N)nc3=O)[C@H](O)[C@@H]2O)cc1OC	.	.	.	.	-0.8	-12.7	.	.
CCCCCCCCN1C(=O)[C@@H](CC(=O)NCC23CC4CC(CC(C4)C2)C3)C[C@@]2(C(=O)OC)C1=C[C@H](C1CCCC1)O[C@@H]2C	.	.	.	.	1.5	-14.1	.	.
Clc1ccc(CSCCc2ccncc2)cc1	22.6*	29.6	-11.6	-7.3	13.8	5.9	9.1	25.5*
CCCc1ccc(C(O)c2ncc(-c3ccc(OC)cc3)[nH]2)cc1 (centres undefined)	.	.	.	.	0.8	-9.3	.	.
Cc1ccc2nc(-c3ccc(NC(=O)CN(c4ccccc4C)S(C)(=O)=O)cc3)sc2c1	0.5	12.1	27.1	-0.8	0.8	33.5	.	.
COC(=O)c1cc(S(=O)(=O)N2CCN(c3ccc(C(C)=O)cc3)CC2)cn1C	24.6*	18.4	7.6	-16.4	0.8	-12.3	-8.3	41.4*
CC(C)[C@@H]1CC[C@@H](C)C[C@H]1OC(=O)C[n+]1cc(-c2ccc(Cl)cc2)n2c1CCCCC2	58.2*	7.3	9.6	9.2	7.8	-23.5	64.9*	83.5*
CNC(=O)/C(C#N)=C/c1c(N(Cc2ccccc2)Cc2ccccc2)nc2c(C)cccn2c1=O	39.2*	13.7	-3.3	-15.5	17.9	22.2	23.2	48.7*
O=C1c2ccccc2S(=O)(=O)c2cc(C(=O)N3CCN(c4c(Cl)cncc4Cl)CC3)ccc21	.	5.8	-15.1	-8.4	7.6	34.8	.	.
CC1CCCCN1C(=O)CCc1nnc(Cc2c[nH]c3ccccc23)o1 (centres undefined)	14.4	12.8	-9.5	-4.4	4.3	9.5	.	.
CC1=C(C(=O)N2CCCCCC2)CC(CC(=O)NCCCN(C)C)C(=O)N1Cc1ccccc1 (centres undefined)	.	.	.	.	3.3	-1.6	.	.
CN(CCc1ccccc1)C1CCCN(S(=O)(=O)N(C)C)C1 (centres undefined)	6.4	11.5	-2.0	-19.1	0.8	-9.6	.	.
Cc1ccccc1NC1=C(Cl)C(=O)OC1OC(=O)c1ccccc1C (centres undefined)	52.0*	25.2	61.2*	2.8	6.4	40.8	20.0	58.9*
O=C(COC(=O)c1cc([N+](=O)[O-])ccc1N1CCOCC1)NCc1ccc(Cl)cc1Cl	23.5*	49.6	-8.1	-17.6	-0.3	-3.8	34.5*	35.8*

Bioassay records (PubChem BioAssay)
